Columns and labels:
Format in all cases: toxicity, organism-based
Settings in all cases: in vivo, 120 h
Rattus norvegicus [1] = assay: Cardiotoxicity in albino rat assessed as loss of cardiac fibre at 2 mg/kg, po administered for 5 days measured on day 14 by hematoxylin and eosin staining-based microscopic method
Outline: (§1)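 Female albino rats (110-115 g). Doxorubicin given orally at 2 mg/kg daily for 5 days (cumulative 10 mg/kg). Animals observed 14 days, then killed. Hearts fixed in 40% formalin, transverse sections H&E-stained and examined at 100X and 400X for left-ventricle changes.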

Rattus norvegicus [2] = assay: Cardiotoxicity in albino rat assessed as vacuolation in left ventricle tissue at 2 mg/kg, po administered for 5 days measured on day 14 by hematoxylin and eosin staining-based microscopic method; outline: as §1
Rattus norvegicus [3] = assay: Cardiotoxicity in albino rat assessed as inflammation in left ventricle tissue at 2 mg/kg, po administered for 5 days measured on day 14 by hematoxylin and eosin staining-based microscopic method; outline: as §1

Measured: Activity

COc1cccc2c1C(=O)c1c(O)c3c(c(O)c1C2=O)C[C@@](O)(C(=O)CO)C[C@@H]3O[C@H]1C[C@H](N)[C@H](O)[C@H](C)O1 [DOXORUBICIN]
Toxic: Rattus norvegicus [1] | Rattus norvegicus [2] | Rattus norvegicus [3]
